Reference: ChEMBL document CHEMBL1773058, “Synthesis of 4β-carbamoyl epipodophyllotoxins as potential antitumour agents” (2011)
Calls of active or inactive are those of the source. The calls are words filed in the database; no cut-off is given here.

How the values were obtained:
A549 = assay: Growth inhibition of human A549 cells after 48 hrs by sulforhodamine B assay; assay type: functional; details: A549, 48 h
Method in brief: (§1)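 Cells grown in RPMI-1640 (2 mM glutamine, pH 7.4, 10% FCS, penicillin/streptomycin) at 37 °C, 5% CO2. Subconfluent cells trypsinised, used at >97% viability (trypan blue), plated and grown 24 h, then exposed to test materials 48 h in triplicate. Fixed with TCA at 4 °C for 1 h, stained 30 min with 0.4% SRB in 1% acetic acid, dye solubilised in 10 mM Tris pH 10.4, OD read at 540 nm. GI50 reported.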

KB = assay: Growth inhibition of human KB cells after 48 hrs by sulforhodamine B assay; assay type: functional; method in brief: as §1
ZR-75-1 = assay: Growth inhibition of human ZR-75-1 cells after 48 hrs by sulforhodamine B assay; assay type: functional; details: ZR-75-1, 48 h; method in brief: as §1
SiHa = assay: Growth inhibition of human SiHa cells after 48 hrs by sulforhodamine B assay; assay type: functional; method in brief: as §1
PC-3 = assay: Growth inhibition of human PC3 cells after 48 hrs by sulforhodamine B assay; assay type: functional; details: PC-3, 48 h; method in brief: as §1
[1] = Growth inhibition of human Gurav cells after 48 hrs by sulforhodamine B assay; assay type: functional; method in brief: as §1
HOP-62 = assay: Growth inhibition of human HOP62 cells after 48 hrs by sulforhodamine B assay; assay type: functional; details: HOP-62, 48 h; method in brief: as §1
[2] = Growth inhibition of human DWD cells after 48 hrs by sulforhodamine B assay; assay type: functional; method in brief: as §1
A2780 = assay: Growth inhibition of human A2780 cells after 48 hrs by sulforhodamine B assay; assay type: functional; details: A2780, 48 h; method in brief: as §1
MCF7 = assay: Growth inhibition of human MCF7 cells after 48 hrs by sulforhodamine B assay; assay type: functional; details: MCF7, 48 h; method in brief: as §1
COLO 205 = assay: Growth inhibition of human COLO205 cells after 48 hrs by sulforhodamine B assay; assay type: functional; details: COLO 205, 48 h; method in brief: as §1
[3] = target: DNA topoisomerase 2-alpha (Homo sapiens) (UniProt P11388); assay: Inhibition of topoisomerase 2 assessed as inhibition of relaxation of supercoiled pBR322 plasmid DNA at 10 uM to 1 mM by ethidium bromide staining
Sequence of DNA topoisomerase 2-alpha (Homo sapiens) (P11388 whole entry): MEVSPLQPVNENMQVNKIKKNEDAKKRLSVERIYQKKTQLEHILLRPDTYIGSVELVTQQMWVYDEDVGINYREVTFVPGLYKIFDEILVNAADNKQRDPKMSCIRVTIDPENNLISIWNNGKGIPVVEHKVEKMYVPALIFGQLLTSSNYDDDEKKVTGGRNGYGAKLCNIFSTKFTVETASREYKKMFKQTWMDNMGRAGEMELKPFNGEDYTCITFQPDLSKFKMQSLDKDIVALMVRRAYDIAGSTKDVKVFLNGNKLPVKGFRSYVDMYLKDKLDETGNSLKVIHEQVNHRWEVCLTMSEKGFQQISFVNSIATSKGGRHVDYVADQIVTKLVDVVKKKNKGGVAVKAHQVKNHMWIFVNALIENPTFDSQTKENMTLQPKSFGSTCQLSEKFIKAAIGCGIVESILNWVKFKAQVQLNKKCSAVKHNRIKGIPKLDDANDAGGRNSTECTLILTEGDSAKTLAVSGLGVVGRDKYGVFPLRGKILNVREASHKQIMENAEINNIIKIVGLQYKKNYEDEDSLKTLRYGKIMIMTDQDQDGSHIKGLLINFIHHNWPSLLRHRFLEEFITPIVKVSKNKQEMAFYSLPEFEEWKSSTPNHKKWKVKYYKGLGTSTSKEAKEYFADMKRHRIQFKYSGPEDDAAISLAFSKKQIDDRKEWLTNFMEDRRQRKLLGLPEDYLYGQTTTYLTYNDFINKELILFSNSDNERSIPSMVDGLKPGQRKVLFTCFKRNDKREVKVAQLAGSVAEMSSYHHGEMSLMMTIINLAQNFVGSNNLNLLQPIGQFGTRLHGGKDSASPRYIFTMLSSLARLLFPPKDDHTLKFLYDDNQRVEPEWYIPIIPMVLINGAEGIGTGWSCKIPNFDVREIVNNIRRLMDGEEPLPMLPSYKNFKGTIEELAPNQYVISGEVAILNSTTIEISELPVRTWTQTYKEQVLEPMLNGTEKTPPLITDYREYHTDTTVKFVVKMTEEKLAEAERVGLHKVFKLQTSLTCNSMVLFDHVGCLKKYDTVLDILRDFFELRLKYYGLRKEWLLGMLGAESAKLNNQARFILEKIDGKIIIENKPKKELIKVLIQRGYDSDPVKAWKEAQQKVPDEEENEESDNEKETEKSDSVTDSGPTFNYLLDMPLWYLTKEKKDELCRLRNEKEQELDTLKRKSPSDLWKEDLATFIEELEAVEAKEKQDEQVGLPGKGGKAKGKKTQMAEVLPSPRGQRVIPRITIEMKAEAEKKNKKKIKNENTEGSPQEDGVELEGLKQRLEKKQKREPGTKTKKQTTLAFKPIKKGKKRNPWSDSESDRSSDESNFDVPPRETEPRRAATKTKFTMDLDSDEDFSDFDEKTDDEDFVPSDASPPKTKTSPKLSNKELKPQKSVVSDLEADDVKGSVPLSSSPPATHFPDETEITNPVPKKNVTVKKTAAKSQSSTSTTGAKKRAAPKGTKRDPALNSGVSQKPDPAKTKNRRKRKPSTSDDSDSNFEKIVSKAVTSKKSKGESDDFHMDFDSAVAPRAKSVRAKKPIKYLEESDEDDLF
Method in brief: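 Topo II relaxation reaction stopped with 10% SDS, then proteinase K treatment and extraction with chloroform/isoamyl alcohol (24:1). Products resolved on 1% agarose gel in TAE (40 mM Tris-acetate pH 8.0, 1 mM EDTA) and stained with 0.5 µg/ml ethidium bromide.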

Structure (SMILES)	GI50 (A549) [nM]	GI50 (KB) [nM]	GI50 (ZR-75-1) [nM]	GI50 (SiHa) [nM]	GI50 (PC-3) [nM]	GI50 [1] [nM]	GI50 (HOP-62) [nM]	GI50 [2] [nM]	GI50 (A2780) [nM]	GI50 (MCF7) [nM]	GI50 (COLO 205) [nM]	inhibition [3]
COc1cc([C@@H]2c3cc4c(cc3[C@@H](OC(=O)N(C)C)[C@H]3COC(=O)[C@H]23)OCO4)cc(OC)c1OC	< 100	180	120	2100	150	170	130	< 100	180	160	2100	–
CCCNC(=O)O[C@@H]1c2cc3c(cc2[C@@H](c2cc(OC)c(OC)c(OC)c2)[C@H]2C(=O)OC[C@@H]21)OCO3	< 100	2100	190	1200	170	170	160	2000	190	2000	2700	–
C#CCNC(=O)O[C@@H]1c2cc3c(cc2[C@@H](c2cc(OC)c(OC)c(OC)c2)[C@H]2C(=O)OC[C@@H]21)OCO3	< 100	170	140	1900	160	140	140	< 100	160	190	2700	–
COc1cc([C@@H]2c3cc4c(cc3[C@@H](OC(=O)NCc3ccc(C(F)(F)F)cc3)[C@H]3COC(=O)[C@H]23)OCO4)cc(OC)c1OC	< 100	180	160	2000	2100	190	2300	2000	180	180	150	–
COc1cc([C@@H]2c3cc4c(cc3[C@@H](OC(=O)NCC3CC3)[C@H]3COC(=O)[C@H]23)OCO4)cc(OC)c1OC	< 100	2400	190	2300	2300	180	2500	2000	2000	2300	2500	–
COc1cc([C@@H]2c3cc4c(cc3[C@@H](OC(=O)NCCc3c[nH]c5ccccc35)[C@H]3COC(=O)[C@H]23)OCO4)cc(OC)c1OC	< 100	180	130	1800	160	120	2100	< 100	110	160	120	Active
COc1cc([C@@H]2c3cc4c(cc3[C@@H](O[C@@H]3O[C@@H]5CO[C@@H](C)O[C@H]5[C@H](O)[C@H]3O)[C@H]3COC(=O)[C@H]23)OCO4)cc(OC)c1O [ETOPOSIDE]	3080	300	200	3100	2600	500	800	600	1300	2100	130	–
COc1cc([C@@H]2c3cc4c(cc3[C@@H](OC(=O)NCCN(C)C)[C@H]3COC(=O)[C@H]23)OCO4)cc(OC)c1OC	< 100	160	< 100	2100	150	150	120	< 100	120	110	2100	–
COCCNC(=O)O[C@@H]1c2cc3c(cc2[C@@H](c2cc(OC)c(OC)c(OC)c2)[C@H]2C(=O)OC[C@@H]21)OCO3	< 100	150	< 100	2400	160	140	120	< 100	150	150	2200	–
COc1cc([C@@H]2c3cc4c(cc3[C@@H](OC(=O)N3CCOCC3)[C@H]3COC(=O)[C@H]23)OCO4)cc(OC)c1OC	< 100	120	140	1400	160	140	130	< 100	130	160	2700	Active
COc1cc([C@@H]2c3cc4c(cc3[C@@H](OC(=O)NC(C)C)[C@H]3COC(=O)[C@H]23)OCO4)cc(OC)c1OC	< 100	180	150	190	190	160	2100	< 100	140	190	2700	–
O=c1[nH]cc(F)c(=O)[nH]1 [FLUOROURACIL]	2400	5200	2300	6300	12000	3100	4100	6100	3500	2800	2800	–
